Results published in ChEMBL document CHEMBL4002575, “Progress in the development of β-lactams as N-Acylethanolamine Acid Amidase (NAAA) inhibitors: Synthesis and SAR study of new, potent N-O-substituted derivatives” (Eur J Med Chem, 2017).
Active and inactive are the calls of the source. The calls are words filed in the database; no cut-off is given here.

Key:
[1] = target: T1, N-acylethanolamine-hydrolyzing acid amidase (Homo sapiens, UniProt Q02083); assay: Inhibition of recombinant human spleen NAAA expressed in HEK293 cells using PAMCA as substrate preincubated for 10 mins followed by substrate addition measured after 50 mins by fluorescence assay
T1 sequence (Q02083 whole entry): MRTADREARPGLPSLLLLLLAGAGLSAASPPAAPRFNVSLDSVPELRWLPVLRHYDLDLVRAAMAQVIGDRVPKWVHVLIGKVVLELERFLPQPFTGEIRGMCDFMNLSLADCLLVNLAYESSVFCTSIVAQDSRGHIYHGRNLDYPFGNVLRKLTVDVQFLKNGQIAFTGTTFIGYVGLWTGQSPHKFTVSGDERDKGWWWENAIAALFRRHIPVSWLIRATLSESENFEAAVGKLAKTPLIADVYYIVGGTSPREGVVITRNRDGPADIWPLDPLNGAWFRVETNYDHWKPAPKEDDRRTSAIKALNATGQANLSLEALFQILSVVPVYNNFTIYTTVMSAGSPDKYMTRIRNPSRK

Acid ceramidase = target: T2, Acid ceramidase (Homo sapiens, UniProt Q13510); assay: Inhibition of human acid ceramidase expressed in HEK293 cells using N-[(1S,2R)-2-hydroxy-1-(hydroxymethyl)-4-(2-oxochromen-7-yl)-oxybutyl]dodecanamide as substrate preincubated for 10 mins followed by substrate addition measured after 3 hrs by fluorescence assay; type: cell-based
T2 sequence (Q13510 whole entry): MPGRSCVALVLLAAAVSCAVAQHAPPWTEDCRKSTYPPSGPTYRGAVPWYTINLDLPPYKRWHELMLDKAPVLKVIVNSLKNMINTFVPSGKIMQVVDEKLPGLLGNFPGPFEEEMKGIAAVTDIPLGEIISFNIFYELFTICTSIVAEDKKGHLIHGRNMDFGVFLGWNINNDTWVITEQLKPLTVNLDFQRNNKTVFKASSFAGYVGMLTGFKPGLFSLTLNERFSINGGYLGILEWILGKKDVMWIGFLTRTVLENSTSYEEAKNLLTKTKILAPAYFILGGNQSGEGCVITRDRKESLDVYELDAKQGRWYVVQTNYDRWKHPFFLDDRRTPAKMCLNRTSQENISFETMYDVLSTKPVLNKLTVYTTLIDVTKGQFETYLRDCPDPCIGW
Summary of the method: (§1)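 Human acid ceramidase fluorogenic assay. IC50 taken as the mean of three determinations.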

[2] = Apparent half life in PBS at pH 7.4 at 1 uM at 37 degC after 24 hrs in presence of 10% MeCN by UPLC-MS method; type: physicochemical; conditions: read-out: t1/2(app)
Summary of the method: (§2)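 Compound incubated 24 h at 37 °C in 0.01 M PBS, pH 7.4, containing 10% MeCN.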

[3] = Half life in mouse plasma at 2 uM after 2 hrs by LC/MS-MS method; type: ADME, cell-free
[4] = Half life in rat plasma at 2 uM after 2 hrs by LC/MS-MS method; type: ADME, cell-free
Mus musculus [5] = assay: Antiinflammatory activity in CD1 mouse assessed as inhibition of carrageenan-induced paw edema at 0.5 to 50 ug/paw administered intraplantarly post carrageenan challenge measured over 2 to 48 hrs by plethysmometer; type: functional
Summary of the method: (§3)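 Male CD1 mice (25-30 g). Paw edema induced by λ-carrageenan (1% w/v in sterile water, 50 µl) injected into the left hind paw. A fresh suspension in 80% sterile saline/10% PEG-400/10% Tween 80 (10 µl per animal) was given by intraplantar injection just after carrageenan, as a single dose of 0.5–50 µg/paw. Edema was read by plethysmometer and heat hyperalgesia by behavioural test, both blind.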

Mus musculus [6] = assay: Analgesic activity in CD1 mouse assessed as inhibition of carrageenan-induced heat hyperalgesia at 0.5 to 50 ug/paw administered intraplantarly post carrageenan challenge measured over 2 to 48 hrs; type: functional; summary of the method: as §3
[7] = target: T3, Fatty-acid amide hydrolase 1 (Homo sapiens) (UniProt O00519); assay: Inhibition of human FAAH1 expressed in HEK293 cells at 10 uM using [3H]anandamide as substrate preincubated for 10 mins followed by substrate addition measured after 30 mins by liquid scintillation counting method relative to control
T3 sequence (whole entry): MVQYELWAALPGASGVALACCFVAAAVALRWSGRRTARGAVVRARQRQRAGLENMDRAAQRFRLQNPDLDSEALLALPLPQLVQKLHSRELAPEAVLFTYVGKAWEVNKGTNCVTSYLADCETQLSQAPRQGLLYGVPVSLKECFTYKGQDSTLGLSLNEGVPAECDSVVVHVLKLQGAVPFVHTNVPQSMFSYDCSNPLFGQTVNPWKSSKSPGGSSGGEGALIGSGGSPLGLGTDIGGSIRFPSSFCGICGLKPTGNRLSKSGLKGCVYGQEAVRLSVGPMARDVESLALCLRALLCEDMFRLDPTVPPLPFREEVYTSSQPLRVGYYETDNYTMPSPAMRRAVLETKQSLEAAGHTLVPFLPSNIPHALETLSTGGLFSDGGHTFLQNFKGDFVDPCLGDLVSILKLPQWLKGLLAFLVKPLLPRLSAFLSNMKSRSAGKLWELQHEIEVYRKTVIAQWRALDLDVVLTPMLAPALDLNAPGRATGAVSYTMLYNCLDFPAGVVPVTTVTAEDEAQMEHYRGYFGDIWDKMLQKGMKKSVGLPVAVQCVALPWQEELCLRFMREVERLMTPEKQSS

[8] = Chemical stability in PBS at pH 7.4 assessed as parent compound remaining at 1 uM at 37 degC after 24 hrs in presence of 10% MeCN by UPLC-MS method; type: physicochemical; conditions: read-out: Stability; summary of the method: as §2
Homo sapiens = organism: Homo sapiens; assay: Selectivity ratio of IC50 for human acid ceramidase to IC50 for recombinant human spleen NAAA
Summary of the method: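 Ratio of h-AC IC50 to h-NAAA IC50, each the mean of three determinations in fluorogenic assays. The NAAA was recombinant human enzyme overexpressed in HEK293 cells, purified, then activated for 3 h at 37 °C at pH 4.5 (phosphate/citrate, 3 mM DTT, 0.1% Triton X-100). The NAAA substrate was PAMCA (hexadecanamide of 7-amino-4-methylcoumarin).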

[9] = target: T4, Acid ceramidase (Homo sapiens) (UniProt Q13510); assay: Inhibition of human acid ceramidase expressed in HEK293 cells at 50 uM using N-[(1S,2R)-2-hydroxy-1-(hydroxymethyl)-4-(2-oxochromen-7-yl)-oxybutyl]dodecanamide as substrate preincubated for 10 mins followed by substrate addition measured after 3 hrs by fluorescence assay relative to control; type: cell-based; summary of the method: as §1
T4 sequence (whole entry): T2 sequence (Q13510 whole entry)

Rattus norvegicus = assay: Oral bioavailability in Sprague-Dawley rat at 10 mg/kg after 15 to 1440 mins by UPLC/MS analysis; type: ADME, organism-based; conditions: in vivo

Structure (SMILES)	IC50 [1]	half-life at 1 µM [2]	half-life at 2 µM [3]	half-life at 2 µM [4]	inhibition [7]	other results
CON1C[C@H](NC(=O)OCCCCC2CCCCC2)C1=O	0.016 µM					
C[C@H]1[C@H](NC(=O)OCCCCC2CCCCC2)C(=O)N1Oc1ccc(S(C)(=O)=O)cc1		727 min	< 5 min	< 5 min	> 50%	IC50 (Acid ceramidase): 2.02 µM; inhibition (Mus musculus [5]): Active; inhibition (Mus musculus [6]): Active
CON1C[C@@H](NC(=O)OCCCCC2CCCCC2)C1=O	0.056 µM					
C[C@H]1[C@H](NC(=O)OCCCCC2CCCCC2)C(=O)N1Oc1ccccc1		> 1440 min	< 5 min	< 5 min	> 50%	IC50 (Acid ceramidase): 0.3 µM; remaining at 24 h, 1 µM [8]: 63%; Ratio IC50 (Homo sapiens): 13
CC(=O)N1C[C@H](NC(=O)OCCCCC2CCCCC2)C1=O	> 50 µM					
CON1C(=O)[C@@H](NC(=O)OCCCCC2CCCCC2)[C@@H]1C		> 1440 min	< 5 min	< 5 min	> 50%	inhibition [9]: > 50%; remaining at 24 h, 1 µM [8]: 97%
C[C@H]1[C@H](NC(=O)OCCCCC2CCCCC2)C(=O)N1OCCCS(C)(=O)=O		> 1440 min	< 5 min	< 5 min	> 50%	inhibition [9]: > 50%; remaining at 24 h, 1 µM [8]: 67%; Ratio IC50 (Homo sapiens): > 1000
CCCCCCCCC(=O)N[C@H]1CNC1=O			130 min			F (Rattus norvegicus): 67%
COC(=O)N1C[C@H](NC(=O)OCCCCC2CCCCC2)C1=O	7.18 µM					
CN1C[C@H](NC(=O)OCCCCC2CCCCC2)C1=O	1.98 µM					
C[C@H]1[C@H](NC(=O)OCCCCC2CCCCC2)C(=O)N1OC(C)(C)C	> 50 µM					
